Our source for the Ratio Ki and Ki values is ChEMBL document CHEMBL3351655, “Scaffold decoration at positions 5 and 8 of 1,2,4-triazolo[1,5-c]pyrimidines to explore the antagonist profiling on adenosine receptors: a preliminary structure-activity relationship study” (J Med Chem, 2014).

Assay [1] addresses Adenosine receptors; A1 & A3 (Homo sapiens) (UniProt P30542+P0DMS8). The assay is described as follows: Selectivity ratio of Ki for human adenosine A1 receptor expressed in CHO cells to Ki for human adenosine A3 receptor expressed in CHO cells. In kind it is cell-based.
The target of the next assay is T1, Adenosine receptor A2b (Homo sapiens, UniProt P29275).
T1 sequence (P29275 whole entry): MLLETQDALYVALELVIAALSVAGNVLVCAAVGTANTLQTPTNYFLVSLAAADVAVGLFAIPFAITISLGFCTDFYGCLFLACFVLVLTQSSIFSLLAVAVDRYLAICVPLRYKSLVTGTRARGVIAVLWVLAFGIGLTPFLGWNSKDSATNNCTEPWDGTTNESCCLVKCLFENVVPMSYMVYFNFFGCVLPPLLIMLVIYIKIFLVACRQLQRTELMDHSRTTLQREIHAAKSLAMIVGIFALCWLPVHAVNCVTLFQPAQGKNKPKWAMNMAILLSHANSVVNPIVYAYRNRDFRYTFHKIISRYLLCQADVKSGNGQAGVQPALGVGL
Briefly: Antagonist activity at human adenosine A2B receptor expressed in CHO cells assessed as inhibition of NECA-stimulated adenylyl cyclase activity. It counts as functional, cell-based. A digest of the protocol: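 Membranes from stably transfected CHO cells, made with a single high-speed centrifugation of the homogenate. Incubated 20 min with about 150 000 cpm [α-³²P]ATP, in a mixture without EGTA and NaCl. IC50 for concentration-dependent inhibition of NECA-stimulated adenylyl cyclase was fitted with the Hill equation and converted to Ki by Cheng–Prusoff.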

A further assay addresses T2, Adenosine receptor A1 (Homo sapiens, UniProt P30542).
T2 sequence (P30542 whole entry): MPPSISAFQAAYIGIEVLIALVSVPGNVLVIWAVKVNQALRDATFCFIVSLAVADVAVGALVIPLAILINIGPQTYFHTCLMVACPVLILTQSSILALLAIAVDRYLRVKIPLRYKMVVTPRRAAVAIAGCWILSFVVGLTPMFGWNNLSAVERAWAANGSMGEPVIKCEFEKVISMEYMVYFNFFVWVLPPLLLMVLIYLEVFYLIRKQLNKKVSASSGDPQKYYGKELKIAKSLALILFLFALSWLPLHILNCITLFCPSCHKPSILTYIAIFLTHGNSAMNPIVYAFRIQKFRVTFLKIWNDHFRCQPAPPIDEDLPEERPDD
The assay is described as follows: Displacement of [3H]CCPA from human adenosine A1 receptor expressed in CHO cells. In kind it is cell-based. A digest of the protocol:
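Stably transfected CHO cells were homogenised and spun at 1000g to remove nuclei and fragments. Membranes were then pelleted at 100 000g, resuspended in binding buffer, frozen in liquid nitrogen and stored. Radioligand was [³H]CCPA, with nonspecific binding defined by 1 mM theophylline.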

Assay [2] concerns CHO. Briefly: Selectivity ratio of Ki for human adenosine A1 receptor expressed in CHO cells to Ki for human adenosine A2A receptor expressed in CHO cells. It counts as cell-based.
Another assay concerns the target T3, Adenosine receptor A3 (Homo sapiens, UniProt P0DMS8).
T3 sequence (P0DMS8 whole entry): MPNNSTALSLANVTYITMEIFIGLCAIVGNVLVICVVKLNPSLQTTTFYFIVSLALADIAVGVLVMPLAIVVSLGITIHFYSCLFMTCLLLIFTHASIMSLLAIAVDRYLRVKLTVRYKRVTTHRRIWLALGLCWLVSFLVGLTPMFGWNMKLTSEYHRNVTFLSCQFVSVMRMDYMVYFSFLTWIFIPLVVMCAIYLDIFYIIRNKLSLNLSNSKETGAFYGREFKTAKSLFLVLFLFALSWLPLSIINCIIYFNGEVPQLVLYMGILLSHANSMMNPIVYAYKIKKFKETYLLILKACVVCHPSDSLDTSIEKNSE
The assay is described as follows: Displacement of [3H]NECA from human adenosine A3 receptor expressed in CHO cells. It counts as cell-based. A digest of the protocol:
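Radioligand [³H]NECA was used on membranes from stably transfected CHO cells, prepared by a 1000g clearing spin then pelleting at 100 000g. Pellets were resuspended in binding buffer, frozen in liquid nitrogen and stored. Nonspecific binding was defined with 100 μM R-PIA.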

For assay [3], the system named is CHO. Briefly: Selectivity ratio of Ki for human adenosine A2A receptor expressed in CHO cells to Ki for human adenosine A3 receptor expressed in CHO cells. In kind it is cell-based.
A further assay deals with Adenosine receptor A2a (Homo sapiens, UniProt P29274). The assay is described as follows: Displacement of [3H]NECA from human adenosine A2A receptor expressed in CHO cells. In kind it is cell-based. On the technique in general: Loss of bound radioactivity is the signal in a displacement assay; it reports binding, not function.
Chain of Adenosine receptor A2a (P29274 whole entry): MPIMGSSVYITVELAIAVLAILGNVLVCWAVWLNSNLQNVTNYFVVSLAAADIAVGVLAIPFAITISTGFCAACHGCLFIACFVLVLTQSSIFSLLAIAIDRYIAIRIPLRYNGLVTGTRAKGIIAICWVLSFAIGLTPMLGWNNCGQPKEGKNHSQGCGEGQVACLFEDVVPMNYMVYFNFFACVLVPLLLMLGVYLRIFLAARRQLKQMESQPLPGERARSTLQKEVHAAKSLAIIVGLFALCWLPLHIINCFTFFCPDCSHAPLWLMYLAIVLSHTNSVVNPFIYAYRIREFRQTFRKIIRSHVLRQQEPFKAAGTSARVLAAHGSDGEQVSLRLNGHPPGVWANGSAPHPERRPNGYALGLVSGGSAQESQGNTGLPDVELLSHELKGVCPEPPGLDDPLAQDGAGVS

Where only a bound is given, the exact number is not on record here.

Usually Ki stands for a dissociation constant, usually derived from enzyme kinetics or from competition with a known ligand.

`CCOC(=O)c1cnc(NC(C)C)n2nc(-c3ccco3)nc12`: the Ratio Ki in assay [1] came to 4.23; in the assay on CHO [2] it was 0.39; with CHO [3], 10.9. The Ki on Adenosine receptor A2b is 10 µM; on Adenosine receptor A1, 40 nM; on Adenosine receptor A3, 9.46 nM; at Adenosine receptor A2a it was 103 nM.
`CCOC(=O)c1cnc(NCc2ccc(-c3ccccc3)cc2)n2nc(-c3ccco3)nc12`: the Ratio Ki is 1.02 in assay [1], 4.76 in the assay with CHO [2] and 0.21 in the assay with CHO [3]. In addition, the inhibition constant Ki on Adenosine receptor A2b was over 30 µM; at Adenosine receptor A1, 890 nM; at Adenosine receptor A3, 875 nM; at Adenosine receptor A2a, 187 nM.
`CCOC(=O)c1cnc(NCCOC)n2nc(-c3ccco3)nc12`: the Ratio Ki in assay [1] was found to be 21.6; in the assay on CHO [2], 7.77; in the assay on CHO [3], 2.78. In addition, the inhibition constant Ki on Adenosine receptor A2b was over 10 µM; on Adenosine receptor A1, 2270 nM; on Adenosine receptor A3, 105 nM; on Adenosine receptor A2a it was 292 nM.
For the molecule `COc1ccc(CNc2ncc(C(=O)O)c3nc(-c4ccco4)nn23)cc1OC`, the figures for the Ratio Ki (in assay [1]; in the assay with CHO [3]) were 6.02 and 33.4, respectively. Moreover, the Ki is over 30 µM on Adenosine receptor A2b, 958 nM at Adenosine receptor A1, 159 nM at Adenosine receptor A3 and 5320 nM at Adenosine receptor A2a.
For the molecule `CCOC(=O)c1cnc(NCc2ccc(Cl)cc2)n2nc(-c3ccco3)nc12`, the Ratio Ki in assay [1] worked out at 15.2; in the assay with CHO [2], 11.8; in the assay with CHO [3], 1.29. In addition, the Ki is 1.63 µM on Adenosine receptor A2b, 866 nM on Adenosine receptor A1, 56.8 nM at Adenosine receptor A3 and 73.2 nM at Adenosine receptor A2a.
In the case of `CNC(=O)c1cnc(NC(=O)Nc2ccccc2)n2nc(-c3ccco3)nc12`, the Ratio Ki in assay [1] is 0.17; in the assay on CHO [2], 21.9; in the assay with CHO [3], 0.01. The Ki at Adenosine receptor A2b is 1.18 µM; on Adenosine receptor A1, 126 nM; at Adenosine receptor A3 it was 730 nM; at Adenosine receptor A2a, 5.76 nM.
Turning to `CNC(=O)c1cnc(NC(=O)Cc2ccccc2)n2nc(-c3ccco3)nc12`, the results for the Ratio Ki (in assay [1]; in the assay on CHO [2]; in the assay on CHO [3]) were 0.25, 23.9 and 0.01, respectively. The Ki at Adenosine receptor A2b amounted to 4.84 µM; on Adenosine receptor A1, 296 nM; at Adenosine receptor A3, 1190 nM; on Adenosine receptor A2a it was 12.4 nM.
As for `CCOC(=O)c1cnc(NCc2ccc(OC)c(OC)c2)n2nc(-c3ccco3)nc12`, the Ratio Ki in assay [1] is 8.14; in the assay on CHO [2] it was 2.71; with CHO [3], 3. Moreover, the inhibition constant Ki worked out at 13.3 µM at Adenosine receptor A2b, 315 nM on Adenosine receptor A1, 38.7 nM at Adenosine receptor A3 and 116 nM on Adenosine receptor A2a.
Turning to `CCOC(=O)c1cnc(N2CCCCC2)n2nc(-c3ccco3)nc12`, the Ratio Ki in assay [1] is 5; in the assay on CHO [2], 1.08; in the assay with CHO [3], 4.62. In addition, the Ki on Adenosine receptor A2b is over 10 µM; at Adenosine receptor A1, 8860 nM; at Adenosine receptor A3 it was 1770 nM; on Adenosine receptor A2a, 8180 nM.
Regarding `O=C(O)c1cnc(NCc2ccc(Cl)cc2)n2nc(-c3ccco3)nc12`, the Ratio Ki (in assay [1]; in the assay with CHO [3]) was over 8.62 throughout. The Ki is over 30 µM at Adenosine receptor A2b, over 100000 nM on Adenosine receptor A1, 11600 nM on Adenosine receptor A3 and over 100000 nM on Adenosine receptor A2a.
As for `COc1ccc(CCCn2ncc3c2nc(N)n2nc(-c4ccco4)nc32)cc1`, the inhibition constant Ki on Adenosine receptor A2b is over 10 µM; at Adenosine receptor A1 it was 1110 nM; on Adenosine receptor A3, over 10000 nM.
As to `CCOC(=O)c1cnc(NN2CCOCC2)n2nc(-c3ccco3)nc12`, the Ki at Adenosine receptor A2b was over 10 µM; on Adenosine receptor A1, over 100000 nM; on Adenosine receptor A3 it was over 30000 nM; on Adenosine receptor A2a it was over 100000 nM.
For the molecule `CNc1ncc(C(=O)O)c2nc(-c3ccco3)nn12`, the Ratio Ki (in assay [1]; in the assay with CHO [3]) was over 6.29 throughout. The Ki at Adenosine receptor A2b was over 10 µM; at Adenosine receptor A1, over 100000 nM; at Adenosine receptor A3, 15900 nM; on Adenosine receptor A2a, over 100000 nM.
